Laboratory results reported in ChEMBL document CHEMBL1121913, “Inactivation of liver alcohol dehydrogenases and inhibition of ethanol metabolism by ambivalent active-site-directed reagents” (J Med Chem, 1981).

How the values were obtained:
[1] = target: T1, Alcohol dehydrogenase (Homo sapiens) (UniProt P07327+P08319+P00325+P00326+P40394+P11766+P28332); assay: The compound was tested for the ability to inactivate human liver alcohol dehydrogenase in the presence of 1 mM NAD+K
Procedure, shortened: (§1)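 Human liver ADH, purified on carboxymethyl- and DEAE-cellulose plus (NH₄)₂SO₄ (60%) with 5% ethanol throughout, ethanol dialysed out. Inactivation at 25 °C in 0.1 M Na₂P₂O₇, pH 8, enzyme about 0.2 mg/mL, 0.2 mM reagent; NAD⁺ added 1 min before reagent where used. Apparent second-order constant calculated assuming first order in reagent.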

[2] = The compound was tested for the ability to inactivate rat liver alcohol dehydrogenase in the presence of 1 mM NAD+K
Procedure, shortened: (§2)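 Rat liver enzyme purified 15-fold ((NH₄)₂SO₄ 35–75%, DEAE-cellulose). Inactivation with 0.2 mM reagent, 0.1 M pyrophosphate buffer pH 8, 25 °C, enzyme near 0.2 mg/mL; NAD⁺ preincubated 1 min with enzyme before reagent addition. Apparent second-order constants computed on assumption of first-order dependence on reagent.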

[3] = The compound was tested for the ability to inactivate mouse liver alcohol dehydrogenase in the presence of 1 mM NAD+K
Procedure, shortened: (§3)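 Mouse liver ADH, fourfold purified ((NH₄)₂SO₄ 45–65% cut, DEAE-cellulose), incubated at about 0.2 mg/mL with 0.2 mM reagent in 0.1 M Na₂P₂O₇ pH 8, 25 °C; coenzyme, when present, added 1 min before inactivator. Apparent second-order rate constant derived assuming reaction first order in reagent.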

[4] = Toxic effect in rats; type: toxicity, organism-based; settings: rat, in vivo
Procedure, shortened: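 Male Sprague-Dawley rats (160–200 g), two per dose; single i.p. dose of compound suspended in sterile 0.9% saline. Acute lethality scored over 24 h after dosing.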

[5] = target: T2, Alcohol dehydrogenase (Equus caballus) (UniProt P00327+P00328); assay: The compound was tested for the ability to inactivate horse liver alcohol dehydrogenase in the absence of NAD+(K
[6] = Percent inhibition of Alcohol dehydrogenase activity in mice liver at dose 0.13 mmol/kg; type: tissue-based
Procedure, shortened: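 Male Swiss-Webster mice (20–25 g), fed, given one ip dose of reagent suspended in sterile 0.9% saline, then ethanol 3 g/kg ip (40% w/v in saline) 22–24 h later. Liver removed once blood ethanol approached zero, chilled, homogenized, clarified by centrifugation. ADH activity taken as initial-velocity difference, ethanol/NAD⁺ assay minus same assay with 10 mM pyrazole, per mg protein. Four or five mice per group.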

[7] = The compound was tested for the ability to inactivate mouse liver alcohol dehydrogenase in the absence of NAD+K; procedure, shortened: as §3
[8] = test system: Mus musculus; assay: Percent inhibition of rate of ethanol metabolism in mice at dose 0.13 mmol/kg; type: functional
Procedure, shortened: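 Mice (male Swiss-Webster, fed) dosed ip with reagent in saline 22–24 h before ethanol 3 g/kg ip. Tail-vein blood (5 µL) deproteinized with Ba(OH)₂/ZnSO₄, 1-propanol internal standard, analyzed by GC with flame-ionization detection. Elimination slope fitted excluding absorption (1–2 h), multiplied by r (dose / theoretical zero-time blood level) to give metabolic rate. Four or five mice per group.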

[9] = (§4) Percent inhibition of Alcohol dehydrogenase activity in rat liver at dose 0.13 mmol/kg; type: tissue-based
Procedure, shortened: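 Male Sprague-Dawley rats (160–200 g), two per experiment; compound suspended in sterile 0.9% saline, single i.p. dose 22–24 h before i.p. ethanol 2 g/kg (40% w/v in saline). Tail-vein blood ethanol by GC (1-propanol internal standard); elimination rate = β slope × dose/extrapolated zero-time level. Liver ADH afterwards: homogenate activity with ethanol/NAD⁺ minus 10 mM pyrazole control, per mg protein.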

[10] = Toxic effect in mice; type: toxicity, organism-based; settings: mouse, in vivo
Procedure, shortened: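 Male Swiss-Webster mice (20–25 g); single i.p. dose of compound suspended in sterile 0.9% saline. Acute lethality scored over 24 h; LD₅₀ with limits at p ≤ 0.05 from three doses on 15 mice.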

[11] = target: T2, Alcohol dehydrogenase (Equus caballus); assay: (§5) The compound was tested for the ability to inactivate horse liver alcohol dehydrogenase in the presence of 0.2 mM NAD+K
[12] = as §5
[13] = The compound was tested for the ability to inactivate rat liver alcohol dehydrogenase in the absence of NAD+K; procedure, shortened: as §2
[14] = target: T2, Alcohol dehydrogenase (Equus caballus); assay: The compound was tested for the ability to inactivate horse liver alcohol dehydrogenase in the presence of 1 mM NAD+(K
[15] = test system: Mus musculus; assay: Percent inhibition of recovery of rotarod performance in mice at dose 0.13 mmol/kg; type: functional
Procedure, shortened: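 Mice trained to hang on a 2-cm rod rotating at 7 rpm, two 15-min periods. Reagent given ip 22 h before ethanol 3 g/kg; five mice per dose, five vehicle controls. Impairment = 100(15 − minutes on rod)/15, probit-transformed; t1/2 for regaining 50% performance by regression. Inhibition = [t1/2(treated) − t1/2(control)]/t1/2(treated).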

[16] = target: T1, Alcohol dehydrogenase (Homo sapiens); assay: The compound was tested for the ability to inactivate human liver alcohol dehydrogenase in the absence of NAD+K; procedure, shortened: as §1
[17] = test system: Rattus norvegicus; assay: Percent inhibition of rate of ethanol metabolism in rats at dose 0.13 mmol/kg; type: functional
Procedure, shortened: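 Rats (male Sprague-Dawley, fed) pretreated ip with reagent suspended in saline 22–24 h before ethanol 2 g/kg ip. Serial 5 µL tail-vein samples, Ba(OH)₂/ZnSO₄ deproteinization with 1-propanol internal standard, GC-FID. Metabolic rate = blood-ethanol decline slope × ratio of dose to extrapolated zero-time blood level. Two rats per experiment.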

[18] = test system: Alcohol dehydrogenase (Homo sapiens); assay: The compound was tested for the ability to inactivate human liver alcohol dehydrogenase in the presence of 0.2 mM NADH(K
[19] = target: T1, Alcohol dehydrogenase (Homo sapiens); assay: The compound was tested for the ability to inactivate human liver alcohol dehydrogenase in the absence of NAD+(K; procedure, shortened: as §1
[20] = target: T1, Alcohol dehydrogenase (Homo sapiens); assay: The compound was tested for the ability to inactivate human liver alcohol dehydrogenase in the presence of 1 mM NAD+(K; procedure, shortened: as §1
[21] = test system: Alcohol dehydrogenase (Equus caballus); assay: The compound was tested for the ability to inactivate horse liver alcohol dehydrogenase in the presence of 0.2 mM NAD+K
[22] = The compound was tested for the ability to inactivate rat liver alcohol dehydrogenase in the presence of NAD+K; procedure, shortened: as §2
[23] = target: T2, Alcohol dehydrogenase (Equus caballus); assay: The compound was tested for the ability to inactivate horse liver alcohol dehydrogenase in the absence of NAD+k
[24] = target: T2, Alcohol dehydrogenase (Equus caballus); assay: The compound was tested for the ability to inactivate horse liver alcohol dehydrogenase in the presence of 0.2 mM NAD+(K
[25] = target: T2, Alcohol dehydrogenase (Equus caballus); assay: The compound was tested for the ability to inactivate horse liver alcohol dehydrogenase in the presence of 1 mM NAD+k
[26] = as §4; type: tissue-based; remark: listed apart in the source
Procedure, shortened: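 Fed male Sprague-Dawley rats (160–200 g) received a single ip saline-suspended reagent dose, then ethanol 2 g/kg ip (40% w/v in saline) 22–24 h afterwards. Liver excised when blood ethanol neared zero, homogenized on ice, centrifuged. Activity = initial rate with ethanol and NAD⁺ minus rate in control assay containing 10 mM pyrazole, expressed per mg protein. Two rats per experiment.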

[27] = target: T2, Alcohol dehydrogenase (Equus caballus); assay: The compound was tested for the ability to inactivate horse liver alcohol dehydrogenase in the presence of 1 mM NAD+K
[28] = target: T1, Alcohol dehydrogenase (Homo sapiens); assay: The compound was tested for the ability to inactivate human liver alcohol dehydrogenase in the presence of 1 mM NAD+k; procedure, shortened: as §1

| SMILES | Rate constant [2] [M⁻¹ s⁻¹] | Rate constant [3] [M⁻¹ s⁻¹] | Rate constant [7] [M⁻¹ s⁻¹] | Rate constant [11] [M⁻¹ s⁻¹] | Rate constant [13] [M⁻¹ s⁻¹] | Rate constant [16] [M⁻¹ s⁻¹] | Rate constant [23] [M⁻¹ s⁻¹] | Rate constant [25] [M⁻¹ s⁻¹] | Rate constant [28] [M⁻¹ s⁻¹] | also measured |
| --- | --- | --- | --- | --- | --- | --- | --- | --- | --- | --- |
| NC(=O)CCCc1ccc(NC(=O)CBr)cc1 | 1.17 | 1 | 0.6 | 2.67 | 0.583 | 0.09 | – | – | – | Rate constant [1]: 5.33 M⁻¹ s⁻¹; LD50 [4]: 130 µmol/kg; Rate constant [5]: 0.667 M⁻¹ s⁻¹; inhibition [6]: 21%; inhibition in vivo at 130 µmol/kg [8]: 20%; inhibition [9]: 21%; LD50 [10]: 210 µmol/kg; Rate constant [12]: 2.67 M⁻¹ s⁻¹; Rate constant [14]: 3.17 M⁻¹ s⁻¹; inhibition in vivo at 130 µmol/kg [15]: 58%; inhibition in vivo at 130 µmol/kg [17]: 26% |
| O=C(O)CBr | 0.0133 | – | 0.163 | – | 0.217 | 0.0133 | 0.138 | 0.0015 | – | – |
| O=C(O)CCCCCCCCCCCNC(=O)CBr | 0.0167 | – | 0.717 | – | 0.317 | 2.33 | 2 | 0.0533 | 5.33 | – |

Second part, led by results:

| Rate constant [2] [M⁻¹ s⁻¹] | Rate constant [3] [M⁻¹ s⁻¹] | Rate constant [7] [M⁻¹ s⁻¹] | Rate constant [11] [M⁻¹ s⁻¹] | Rate constant [13] [M⁻¹ s⁻¹] | Rate constant [16] [M⁻¹ s⁻¹] | Rate constant [23] [M⁻¹ s⁻¹] | Rate constant [25] [M⁻¹ s⁻¹] | Rate constant [28] [M⁻¹ s⁻¹] | SMILES | also measured |
| --- | --- | --- | --- | --- | --- | --- | --- | --- | --- | --- |
| 0.533 | 0.233 | 0.633 | 0.25 | – | – | 1.67 | 2 | – | O=C(O)CCCc1ccc(NC(=O)CBr)cc1 | Rate constant [18]: 0.085 M⁻¹ s⁻¹; Rate constant [19]: 0.183 M⁻¹ s⁻¹; Rate constant [20]: 2.33 M⁻¹ s⁻¹; Rate constant [21]: 0.25 M⁻¹ s⁻¹; Rate constant [22]: 0.533 M⁻¹ s⁻¹; Rate constant [24]: 0.25 M⁻¹ s⁻¹; inhibition [26]: 27%; inhibition in vivo at 130 µmol/kg [17]: 24% |
| – | – | – | 0.0267 | – | – | – | – | – | NC(=O)CCCc1ccc(NC(=O)CCl)cc1 | Rate constant [27]: 0.0417 M⁻¹ s⁻¹ |
| 0.417 | 0.105 | 0.717 | – | 0.483 | 0.833 | 2.33 | 0.4 | 58.3 | O=C(CBr)Nc1ccc(-c2ccc(C(=O)O)cc2)cc1 | – |
| 0.383 | 0.183 | 2.88 | – | 1.15 | 0.433 | 5.33 | 0.283 | 4.83 | O=C(CBr)Nc1ccc(Oc2ccc(C(=O)O)cc2)cc1 | – |
